Laboratory results as given in ChEMBL document CHEMBL3992520, “Development of the First Two-Pore Domain Potassium Channel TWIK-Related K+ Channel 1-Selective Agonist Possessing in Vivo Antinociceptive Activity” (J Med Chem, 2017).

Key:
Liver [1] = experiment: Drug level in rat liver microsomes treated with at 40 mM (E)-ethyl 2-cyano-3-(3,4-dihydroxyphenyl)acrylate measured after 24 hrs by HPLC analysis; assay type: ADME, microsome; conditions: 40000 µM
In short: (§1)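 Incubation mix: rat liver microsomes (20 mg/mL stock), phosphate buffer pH 7.4 and NADPH (40 mM stock). Drug was added from a 40 mM DMSO stock. Samples were vortexed and incubated at 37 °C with stirring.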

[2] = target: T1, Potassium channel subfamily K member 2 (Homo sapiens) (UniProt O95069); experiment: Agonist activity at human TREK1 expressed in xenopus oocytes assessed as increase in K+ current at 20 uM measured at 0 mV by double microelectrode method relative to control; assay type: cell-based
T1 sequence (whole entry): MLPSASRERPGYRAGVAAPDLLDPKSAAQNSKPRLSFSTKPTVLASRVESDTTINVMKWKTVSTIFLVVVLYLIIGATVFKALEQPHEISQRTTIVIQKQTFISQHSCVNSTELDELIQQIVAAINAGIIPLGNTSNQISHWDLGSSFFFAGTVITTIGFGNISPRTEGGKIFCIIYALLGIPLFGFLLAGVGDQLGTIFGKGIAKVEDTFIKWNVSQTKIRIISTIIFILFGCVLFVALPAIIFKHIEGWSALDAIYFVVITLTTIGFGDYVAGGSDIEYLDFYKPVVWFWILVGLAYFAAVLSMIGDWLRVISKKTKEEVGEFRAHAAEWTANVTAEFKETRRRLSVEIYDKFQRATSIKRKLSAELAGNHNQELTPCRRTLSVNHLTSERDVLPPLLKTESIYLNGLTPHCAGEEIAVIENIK

Mus musculus [3] = experiment: Antinociceptive activity in CD1 mouse assessed as increase in thermal-stimulus induced paw withdrawal latency at 60 mg/kg, sc measured after 45 mins by hot plate method relative to control; assay type: functional
In short: (§2)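 Male CD1 mice (20-25 g), n=8 per group, given 60 mg/kg s.c. After 5 min acclimatization on a plate at room temperature, mice were placed on a 52 °C hotplate. Latency to forepaw or hindpaw licking or hindpaw flicking was recorded, with a 30 s cut-off. Latency was taken after two consecutive stable baselines, then 30 and 45 min post-dose. Effect = (postdrug − predrug latency)/predrug latency ×100.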

[4] = target: T1, Potassium channel subfamily K member 2 (Homo sapiens); experiment: Agonist activity at human TREK1 expressed in HEK293 cells assessed as increase in K+ current at 100 uM measured at +60 mV by whole-cell patch clamp method relative to control; assay type: cell-based
In short: (§3)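 Human TREK-1 (kcnk2) in pIRES2-eGFP was stably expressed in HEK-293 cells under G418 selection, and cells were used 4–48 h after plating. Bath (mM): 140 NaCl, 10 TEA-Cl, 5 KCl, 3 MgCl2, 1 CaCl2, 10 HEPES, pH 7.4. Pipette (mM): 155 KCl, 3 MgCl2, 5 EGTA, 10 HEPES, pH 7.2. Holding was −80 mV, with a step to −100 mV then a 400 ms ramp to +60 mV every 5 s. Read-out was the ratio Imax/I0 taken from I/V curves. Stocks were 20 mM in DMSO.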

Mus musculus [5] = experiment: Antinociceptive activity in CD1 mouse assessed as increase in thermal-stimulus induced paw withdrawal latency at 60 mg/kg, sc measured after 30 mins by hot plate method relative to control; assay type: functional; in short: as §2
Mus musculus [6] = experiment: Antinociceptive activity in CD1 mouse assessed as inhibition of acetic acid-induced writhes at 10 mg/kg, sc pretreated for 15 mins followed by acetic acid challenge measured within 20 mins relative to control; assay type: functional
In short: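 Male CD1 mice (20-25 g), n=8 per group, dosed at 10 mg/kg s.c. or with vehicle (5% Tween 80 in 0.9% saline). Dosing was 15 min before i.p. 0.6% acetic acid (10 mL/kg). Abdominal writhes were counted for 20 min. Effect = (mean control writhes − mean test writhes)/mean control writhes ×100.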

[7] = Half life in rat liver microsomes at 40 mM in presence of NADPH-cofactor by HPLC analysis; assay type: ADME, microsome
Liver [8] = experiment: Drug metabolism in rat liver microsomes assessed as (E)-2-cyano-3-(furan-3-yl)acrylic acid formation at 40 mM in presence of NADPH-cofactor measured after 24 hrs by HPLC analysis; assay type: ADME, microsome; conditions: 40000 µM; in short: as §1
[9] = target: Potassium channel subfamily K member 9 (Homo sapiens) (UniProt Q9NPC2); experiment: Agonist activity at TASK3 (unknown origin) expressed in HEK293 cells assessed as increase in K+ current at 20 uM measured at +60 mV by whole-cell patch clamp method relative to control; assay type: cell-based
Chain of Potassium channel subfamily K member 9 (Homo sapiens) (Q9NPC2 whole entry): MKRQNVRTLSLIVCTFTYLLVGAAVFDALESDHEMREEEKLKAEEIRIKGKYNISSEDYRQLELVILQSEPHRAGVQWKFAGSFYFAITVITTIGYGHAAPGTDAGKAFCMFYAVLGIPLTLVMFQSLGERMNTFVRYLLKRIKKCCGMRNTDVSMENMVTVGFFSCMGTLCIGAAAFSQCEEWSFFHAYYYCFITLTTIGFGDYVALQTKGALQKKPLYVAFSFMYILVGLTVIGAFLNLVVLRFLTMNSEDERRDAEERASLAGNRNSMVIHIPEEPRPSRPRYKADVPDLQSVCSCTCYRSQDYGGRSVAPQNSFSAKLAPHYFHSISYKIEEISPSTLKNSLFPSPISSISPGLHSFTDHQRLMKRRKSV

Mus musculus [10] = experiment: Antinociceptive activity in wild-type C57Bl/6J mouse assessed as increase in thermal-stimulus induced paw withdrawal latency at 60 mg/kg, sc measured after 30 mins by hot plate method relative to control; assay type: functional
In short: (§4)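 TREK-1−/− and wild-type C57Bl/6J littermates came from heterozygous crosses, n=7. Dose was 60 mg/kg s.c. The 52 °C hotplate measured paw-lick latency, 30 s cut-off, with baseline from two stable pre-dose latencies.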

Mus musculus [11] = experiment: Antinociceptive activity in wild-type C57Bl/6J mouse assessed as increase in thermal-stimulus induced paw withdrawal latency at 60 mg/kg, sc measured after 45 mins by hot plate method relative to control; assay type: functional; in short: as §4
[12] = target: T2, Potassium channel subfamily K member 10 (Homo sapiens) (UniProt P57789); experiment: Agonist activity at TREK-2 (unknown origin) expressed in HEK293 cells assessed as increase in K+ current at 20 uM measured at +60 mV by whole-cell patch clamp method relative to control; assay type: cell-based
T2 sequence (whole entry): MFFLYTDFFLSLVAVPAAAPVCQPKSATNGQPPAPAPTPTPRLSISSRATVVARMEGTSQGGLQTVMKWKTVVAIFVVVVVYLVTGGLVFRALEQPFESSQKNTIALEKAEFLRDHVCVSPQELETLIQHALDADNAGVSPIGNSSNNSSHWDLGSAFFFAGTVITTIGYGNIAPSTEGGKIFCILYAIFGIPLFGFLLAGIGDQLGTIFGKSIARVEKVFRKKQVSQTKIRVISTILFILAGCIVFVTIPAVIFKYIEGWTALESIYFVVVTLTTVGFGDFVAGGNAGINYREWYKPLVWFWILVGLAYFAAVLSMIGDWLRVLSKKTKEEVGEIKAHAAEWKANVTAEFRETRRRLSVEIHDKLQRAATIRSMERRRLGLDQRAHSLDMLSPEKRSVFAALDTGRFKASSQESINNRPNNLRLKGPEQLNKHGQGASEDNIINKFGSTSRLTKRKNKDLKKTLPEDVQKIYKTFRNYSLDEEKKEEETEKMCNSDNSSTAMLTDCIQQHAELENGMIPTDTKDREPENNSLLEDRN

[13] = target: T1, Potassium channel subfamily K member 2 (Homo sapiens); experiment: Agonist activity at human TREK1 expressed in HEK293 cells assessed as increase in K+ current at 20 uM measured at +60 mV by whole-cell patch clamp method relative to control; assay type: cell-based; in short: as §3
Mus musculus [14] = experiment: In vivo activation of TREK1 in C57Bl/6J mouse assessed as increase in thermal-stimulus induced paw withdrawal latency at 60 mg/kg, sc measured after 30 mins by hot plate method relative to control; assay type: functional; in short: as §4
Mus musculus [15] = experiment: Antinociceptive activity in TREK1 deficient C57Bl/6J mouse assessed as increase in thermal-stimulus induced paw withdrawal latency at 60 mg/kg, sc measured after 30 mins by hot plate method relative to control; assay type: functional; in short: as §4
[16] = target: T3, Potassium channel subfamily K member 4 (Homo sapiens) (UniProt Q9NYG8); experiment: Agonist activity at TRAAK (unknown origin) expressed in HEK293 cells assessed as increase in K+ current at 20 uM measured at +60 mV by whole-cell patch clamp method relative to control; assay type: cell-based
T3 sequence (whole entry): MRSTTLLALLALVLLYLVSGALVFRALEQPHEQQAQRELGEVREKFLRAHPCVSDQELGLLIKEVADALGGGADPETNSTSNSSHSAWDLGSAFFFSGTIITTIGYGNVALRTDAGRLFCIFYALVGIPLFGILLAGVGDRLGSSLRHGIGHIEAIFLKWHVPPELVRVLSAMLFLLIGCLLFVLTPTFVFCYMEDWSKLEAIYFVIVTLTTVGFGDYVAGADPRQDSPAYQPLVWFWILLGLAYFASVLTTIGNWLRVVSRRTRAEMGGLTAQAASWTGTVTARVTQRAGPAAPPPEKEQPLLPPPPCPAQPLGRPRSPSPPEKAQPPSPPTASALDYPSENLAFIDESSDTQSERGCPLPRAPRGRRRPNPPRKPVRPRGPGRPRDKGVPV

Mus musculus [17] = experiment: In vivo activation of TREK1 in C57Bl/6J mouse assessed as increase in thermal-stimulus induced paw withdrawal latency at 60 mg/kg, sc measured after 45 mins by hot plate method relative to control; assay type: functional; in short: as §4
Mus musculus [18] = experiment: Antinociceptive activity in TREK1 deficient C57Bl/6J mouse assessed as increase in thermal-stimulus induced paw withdrawal latency at 60 mg/kg, sc measured after 45 mins by hot plate method relative to control; assay type: functional; in short: as §4
[19] = target: T4, Potassium channel subfamily K member 2 (Bos taurus) (UniProt Q8HY88); experiment: Agonist activity at TREK1 in bovine AZF cells assessed as increase in K+ current at 40 uM by whole-cell patch clamp method relative to control; assay type: cell-based
T4 sequence (whole entry): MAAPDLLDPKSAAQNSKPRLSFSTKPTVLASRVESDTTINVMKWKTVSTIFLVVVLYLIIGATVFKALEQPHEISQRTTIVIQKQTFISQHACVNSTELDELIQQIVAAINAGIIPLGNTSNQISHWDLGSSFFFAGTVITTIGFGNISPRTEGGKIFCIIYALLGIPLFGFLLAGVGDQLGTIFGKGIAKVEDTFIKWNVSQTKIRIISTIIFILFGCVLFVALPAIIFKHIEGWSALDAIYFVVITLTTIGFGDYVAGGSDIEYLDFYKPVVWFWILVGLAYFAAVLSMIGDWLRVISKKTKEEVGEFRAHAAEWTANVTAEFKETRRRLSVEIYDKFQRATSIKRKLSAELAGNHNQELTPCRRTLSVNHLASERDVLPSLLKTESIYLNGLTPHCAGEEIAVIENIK

[20] = target: T3, Potassium channel subfamily K member 4 (Homo sapiens); experiment: Agonist activity at TRAAK (unknown origin) expressed in HEK293 cells assessed as increase in K+ current at 10 uM measured at +60 mV by whole-cell patch clamp method relative to control; assay type: cell-based
[21] = target: T1, Potassium channel subfamily K member 2 (Homo sapiens); experiment: Agonist activity at human TREK1 expressed in HEK293 cells assessed as increase in K+ current at 10 uM measured at +60 mV by whole-cell patch clamp method relative to control; assay type: cell-based; in short: as §3
[22] = target: T2, Potassium channel subfamily K member 10 (Homo sapiens); experiment: Agonist activity at TREK-2 (unknown origin) expressed in HEK293 cells assessed as increase in K+ current at 10 uM measured at +60 mV by whole-cell patch clamp method relative to control; assay type: cell-based
[23] = target: Potassium channel subfamily K member 9 (Homo sapiens) (UniProt Q9NPC2); experiment: Agonist activity at TASK3 (unknown origin) expressed in HEK293 cells assessed as increase in K+ current at 10 uM measured at +60 mV by whole-cell patch clamp method relative to control; assay type: cell-based

| Compound | Activity (Mus musculus [3]) | fold change (FC) [4] | Activity (Mus musculus [5]) | inhibition in vivo at 10 mg/kg (Mus musculus [6]) | Activity (Mus musculus [10]) | Activity (Mus musculus [11]) | Activity (Mus musculus [14]) | Activity (Mus musculus [15]) | Activity (Mus musculus [17]) | Activity (Mus musculus [18]) | other results |
| --- | --- | --- | --- | --- | --- | --- | --- | --- | --- | --- | --- |
| N#C/C(=C\c1ccc(O)c(O)c1)C(=O)O | 59.4% | 1.5 | 21.4% |  |  |  |  |  |  |  | Drug metabolism (Liver [1]): Metabolite_Detected; fold change (FC) [2]: 1.23 |
| CCOC(=O)/C(C#N)=C/c1ccoc1 | 11.9% | 2.09 | 28.4% | 55.9% |  |  |  |  |  |  | half-life [7]: < 4 min; Drug metabolism (Liver [8]): Metabolite_Detected |
| N#C/C(=C\c1ccoc1)C(=O)Nc1ccccc1 | 148.6% |  | 107.7% | 48% | 24.8% | 22.1% | 0% | 29.2% | 0% | 35.1% | fold change (FC) [9]: 0.5; fold change (FC) [12]: 3; fold change (FC) [13]: 4.64; fold change (FC) [16]: 1 |
| O=C(O)/C=C/c1ccc(O)c(O)c1 |  |  |  |  |  |  |  |  |  |  | fold change (FC) [19]: 1 |
| N#C/C(=C\c1cc2ccccc2[nH]1)C(=O)Nc1ccccc1 | 49.5% |  | 49.5% | 52% | 27.9% | 39.2% | 33% | 18.7% | 0% | 51.2% | fold change (FC) [20]: 0.9; fold change (FC) [21]: 2.16 to 2.2; fold change (FC) [22]: 1.6; fold change (FC) [23]: 1.2 |
